Assay outcomes as filed in PubChem BioAssay.
In the library only some 6.7% were active in any assay of this set; here they are far more common.
PREPL inh = inhibitors of human prolyl oligopeptidase-like enzyme PREPL; Q4J6C6; recombinant PREPL, fluorescence polarization activity-based probe; inhibition, % at 5.96 µM; 320,000 tested, 0.68% active; AID 2751; in the data active = inhibition above about 43%;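 also: 0% = enzyme with DMSO and 100% = wells lacking enzyme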
CSC inhib = blocks cancer stem cells | AID 2717 | inhibition, % at 7.5 µM | 300,000 tested, 1.1% active | cancer stem cell-like cells viability, luminescence; in the data active = inhibition above about 75%; inconclusive = no clear call, values can overlap the other calls; tested in HMLE shEcad cells
Beta apoptosis = blocks beta cell apoptosis; 300,000 tested, 0.8% active; protection from apoptosis, % (concentration not given with the values); AID 435005; INS-1E cytokine-induced death, ATP luminescence, 48 h; percent of positive-control rescue, neutral wells zero;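 active = Every replicate reaches about 75%, or at least half do and their mean reaches it too, limit read from the data; inconclusive = At least half of replicates reach the limit but their mean does not; inactive = Under half of replicates reach the limit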;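 also: 0% = cytokine-treated negative control wells and 100% = positive control rescue; higher means more ATP so stronger rescue from cytokine killing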
T cruzi inh = T. cruzi replication inhibition; AID 1885; T. cruzi beta-gal in NIH3T3, luminescence, 90 h; 300,000 tested, 1.4% active; inhibition, % (test concentration not listed);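 active = mean inhibition across valid replicates above about 55%, limit read from the data; inconclusive = mean below that limit but half or more replicates reach it; inactive = mean below it, under half of replicates reach it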;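 also: signal also drops with host cell toxicity which is not excluded here; 0% = plate median of DMSO wells and 100% = zero luminescence signal; higher percent means less beta-gal luminescence so fewer parasites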
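Incubation – ≥90 h infection period, 3 h prior cell attachment · System – NIH/3T3 fibroblasts plus reporter T. cruzi · Doses – compound pinned at 50 nL/well, DMSO · Read-out basis – percent inhibition of parasite-derived β-gal signal · Signal – luminescent β-galactosidase signal after 60 min lysis · Also added – 5000 T. cruzi trypomastigotes/well · Medium – Low-serum DMEM with 2% FBS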
CHOP inhibitor = CHOP inhibition in unfolded protein response; CHO-K1 CHOP-promoter luciferase, tunicamycin-induced, 15-18 h; inhibition, % at 10 µM; 220,000 tested, 3.8% active; AID 2732;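 active = compounds that reduced the stress-induced luciferase reporter signal by more than about 70% of percent inhibition, limit read from the data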;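 also: 0% = tunicamycin plus vehicle and 100% = wells without tunicamycin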
GRIN3A LBD mod = modulators (binders) of human NR3A ligand-binding domain; NR3A LBD differential scanning fluorimetry, Tm shift; 0% = protein alone, 100% = glycine-bound protein; Tm shift relative to glycine control, % at 25 µM; 340,000 tested, 2.5% active; AID 1259313;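 active = melting temperature shift of at least 10% of the positive control shift, at one fixed dose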
Active calls of the source: *; ? = inconclusive; . = not tested or not shown.

SMILES	PREPL inh	CSC inhib	Beta apoptosis	T cruzi inh	CHOP inhibitor	GRIN3A LBD mod
C/C(=N\NC(=O)CN(c1ccc(Oc2ccccc2)cc1)S(C)(=O)=O)C(C)(C)C	-8	21	2	4	21	-1
CC[C@]12C(=O)N(C)C[C@H]([C@@H]3C(=O)N(C)C(=O)[C@@H]31)N2C(=O)c1ccc(Cl)c(Cl)c1	.	.	.	.	.	1
Cc1ccc(/C=C/C(=O)c2ccccc2O)cc1	-4	11	-3	4	-83	-12
O=C(Nc1nc2c(s1)CCc1ccccc1-2)c1cccs1	11	-8	17	29	49	5
O=C1C(=O)N(Cc2cccs2)c2ccccc21	-5	3	-10	-8	.	0
CCOc1ccc(S(=O)(=O)N(C)c2ccc(OCC(=O)Nc3nc4ccccc4s3)cc2)cc1	2	9	92*	-34	81*	0
COc1ccc(NC(=O)Cn2nnc(C(=O)Nc3ccc(F)c(Cl)c3)c2N)cc1	4	-1	1	10	.	-84
Cc1ccc(NC(=O)C[n+]2cc(-c3ccc(C)cc3)n3c2CCC3)cc1	15	14	6	.	3	-1
O=C(Nc1nc2ccc(F)cc2s1)C1CCN(S(=O)(=O)c2cc([N+](=O)[O-])ccc2Cl)CC1	39	12	111*	49	90*	8
COC(=O)c1cc(Cl)c(NC(=O)c2ccc(C(C)(C)C)cc2)cc1OC	-4	29	3	14	89*	2
Cc1ccc(O)c(C(=O)CC(=O)c2ccc(Cl)cc2)c1	-3	37	21	6	.	1
Cc1cc[n+](C(C)C(=O)c2ccc(-c3ccccc3)cc2)cc1 (centres undefined)	22	4	99*	73*	5	1
Cc1ccc2cc(CN(CCN(C)C)C(=O)Nc3ccc(Cl)cc3)c(=O)[nH]c2c1	-8	17	1	14	2	11*
Cc1ccccc1OCCCC(=O)Nc1ccc(Br)cc1	-27	31	2	-24	96*	9
Cc1nccn1-c1cc(C(C)(C)C)nc2c(-c3ccccc3)cnn12	17	9	-3	-11	80*	-4
CCc1c(C2(O)CCCCC2)[nH]c2c(C(=O)OC)cc(Cl)cc12	-1	105*	-1	21	.	-14
Cc1cc(C)c(NC(=O)Cn2nnc(C(=O)NCc3cccs3)c2N)c(C)c1	2	-13	-4	-10	85*	-1
CCOC(=O)c1c(NC(=O)C[n+]2ccc(N(C)C)cc2)sc(C)c1C	2	6	45	62*	6	1
C/C(Cn1cnc([N+](=O)[O-])n1)=N/NC(=O)COc1c(Cl)cc(Cl)cc1Cl	-13	-20	1	62*	2	3
COc1ccc2[nH]c(=O)c(-c3nnn(-c4ccccc4)n3)cc2c1	-4	-2	2	10	-13	0
CN(C)C(CNC(=O)C1CCN(C(=O)/C=C/c2ccccc2)CC1)c1ccccc1 (centres undefined)	2	-15	-6	-14	.	-1
CCOc1ccc(C(C(=O)NC2CCCCC2)N(C(=O)Cc2cccs2)c2ccc(-n3cnnn3)c(OC)c2)cc1 (centres undefined)	4	-2	10	30	84*	-2
Cc1cc(C)c2c(N)c(C(=O)c3ccc(Cl)c(Cl)c3)sc2n1	10	4	11	101*	14	1
CCN(CC)C(=O)CSc1nc2c(c(-c3cccnc3)c1C#N)CCCC2	8	-16	-8	12	5	-2
COc1cc(/C=C/c2ccc3cccc(O)c3n2)c(Br)cc1O	33	96*	39	56*	.	.
SMILES	PREPL inh	CSC inhib	Beta apoptosis	T cruzi inh	CHOP inhibitor	GRIN3A LBD mod
Cc1ccc2[nH]c(C)c(/C=C/c3cc[n+](C)cc3)c2c1	.	15	72	57*	.	2
COc1ccc(O)c(C(=O)CC(=O)c2ccccc2C)c1	-16	32	5	-2	104*	-16
CCOC(=O)c1c(C)cccc1OCC(N)=O	13	-5	.	.	43	25*
COc1cccc(S(=O)(=O)N2CCN(Cc3ccc4c(c3)OCO4)CC2)c1	13	-7	0	-6	.	14*
COC(=O)c1c(C)n(-c2ccccc2)c2ccc(O)cc12	6	13	-2	14	39	-1
CCOC(=O)c1c(C)n(C(=O)c2ccco2)c(=O)n1C(=O)c1ccco1	-4	-16	-12	-16	85*	-3
